Assay outcomes as filed in PubChem.
Most compounds without a hit are left out; they make up all but 2.6% or so of the library.
SR-BI uptake up: activators of SR-BI mediated HDL lipid uptake. activation, % at 12.5 µM. CHO ldlA[mSR-BI] cells, DiI-HDL uptake fluorescence, 3 h; 100 = double the neutral-control signal. 0.096% of 320,000 active. AID 504775;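 active = mean replicate activation of at least 60% and every replicate at or above 60%; inconclusive = mean or all-replicate condition met, but not both; inactive = mean below 60% and not all replicates reaching 60%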;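 note: 0% = median plate neutral-control signal and 100% = twice that signal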
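material = CHO ldlA[mSR-BI] cells | medium = Ham's F12 with 0.5% BSA, HEPES 25 mM, pH 7.4 | reagent = fluorescent DiI-HDL, 10 µg/mL final | compound dosing = single-point compound dose | incubation = 3 h, 37 °C | measured by = bottom-read fluorescence, 550/595 nm | measure = HDL uptake via cellular fluorescence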
PvdQ inh: blocks Pseudomonas aeruginosa PvdQ acylase activity; purified PvdQ acylase, fluorescence plate reader; inhibition, % at 10 µM; 0.063% of 340,000 active; AID 488965; in the data active = inhibition above about 30%, passing the limit was not always enough; inconclusive = no clear call, values can overlap the other calls;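 note: 0% = vehicle neutral wells and 100% = reference inhibitor wells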
dFosB act: enhances mouse delta FosB homodimer DNA binding; P13346; purified delta FosB, TAMRA-CDK5 oligo fluorescence polarization; percent of positive-control signal above neutral wells; activation, % at 25 µM; 0.99% of 340,000 active;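 active = mean activation above about 17%, with every replicate also reaching it, limit read from the data, passing the limit was not always enough; inconclusive = only one of the two conditions met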
Target sequence (P13346 whole entry, looked up): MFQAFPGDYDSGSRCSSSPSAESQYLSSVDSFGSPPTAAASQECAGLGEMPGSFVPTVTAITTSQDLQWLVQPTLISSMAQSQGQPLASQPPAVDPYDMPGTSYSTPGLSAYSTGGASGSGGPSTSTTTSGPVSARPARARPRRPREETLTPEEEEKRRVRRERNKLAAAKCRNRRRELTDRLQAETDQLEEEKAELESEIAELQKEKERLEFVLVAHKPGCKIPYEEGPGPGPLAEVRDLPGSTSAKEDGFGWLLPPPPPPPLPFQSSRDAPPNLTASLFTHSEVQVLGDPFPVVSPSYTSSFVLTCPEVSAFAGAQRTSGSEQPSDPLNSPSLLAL
rRNA inh HTS: inhibits bacterial ribosomal RNA function over humanized ribosomes; 1.6% of 350,000 active; AID 720706; E. coli WT GFP vs humanized-ribosome RFP mutants, fluorescence, 24 h; stronger effect = lower value; DMSO median 0, no signal -100; GFP signal change (wild-type ribosome), % (no concentration beside the values);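 active = significant combined selectivity score with lowered wild-type GFP, culture density cut under 30%, mutant RFP and density less affected; inactive = any of these conditions unmet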
Xi reactivation: activators of X-chromosome reactivation in mouse fibroblasts. activation, % at 7.58 µM. 0.055% of 360,000 active. AID 743238. XiGFP mouse fibroblasts, % GFP-positive cells imaging, 3 d; cells co-treated with 5-aza-dC sensitizer; scaled so ellipticine positive control = 100%;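 active = mean normalized replicate activation at least 10% and every replicate at or above 10%; inconclusive = only one of the two criteria met; inactive = mean below 10% and not all replicates reach 10%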;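 note: 0% = median of on-plate neutral control wells and 100% = ellipticine 6 µM median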
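Assay system – SV40-immortalized XiGFP fibroblast cells, line 68-5-11 · Buffer or medium – DMEM supplemented with 5-aza-dC as sensitizing agent · Dosing – one concentration, pinned · Benchmarks – positive control ellipticine, 6 µM final · Times – 3 days compound exposure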
SR-BI HDL uptake: mouse SR-BI HDL lipid transfer inhibition; Q61009; ldlA[mSR-BI] CHO cells, DiI-HDL uptake fluorescence, 3 h; inhibition, % at 12.5 µM; 0.96% of 320,000 active; AID 488896;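 active = mean replicate inhibition of at least 70% and a set share of replicates each scoring 70 or more; inconclusive = meets just one of the two criteria; inactive = fails both criteria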;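 note: 0% = median of neutral control wells and 100% = median of positive control wells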
HepG2 tox: cytotoxic compounds in HepG2 cells. HepG2 viability, ATP luminescence, 72 h. activity change, negative = cytotoxicity, unspecified at 26 µM. shares compounds with rRNA inh HTS. AID 743480. 30 tested, under 10 active;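 active = compounds whose fitted half-maximal signal-loss concentration is at most twice their highest valid dose; inconclusive = flat curve with 30 to 70% signal loss, or poor fit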
AID977621: growth inhibition of wild-type GFP E. coli, dose response, H69 mutant RFP, cherry-pick. shares compounds with rRNA inh HTS. E. coli wild-type GFP strain growth, fluorescence, 24 h. activity change, negative = inhibition at 50 µM. 1,900 tested, under 10 active. AID 977621;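 active = Wild-type ribosome reporter drop at least double the humanized mutant ribosome reporter drop, growth loss under a set limit; inconclusive = no clear call, values can overlap the other calls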;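 note: wild-type GFP and H69 mutant RFP strains grown together 50/50 in each well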
AID977628: E. coli growth inhibition, wild-type GFP versus h24 humanized RFP strain, dose response, h24 mutant RFP vs wild-type GFP, cherry-pick; 1,900 tested, under 10 active; E. coli WT GFP strain growth, fluorescence, 24 h; activity change, negative = inhibition at 50 µM; AID 977628; shares compounds with rRNA inh HTS;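 active = compound lowering the normal-ribosome reporter at least twice as much as the humanized-ribosome reporter, growth loss under a set limit; inconclusive = no clear call, values can overlap the other calls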;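 note: wild-type GFP and h24 humanized RFP strains co-cultured 1 to 1 per well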
Active calls of the source: *.

Screening COc1ccc(NC(=S)N(CCCN2CCC(C)CC2)Cc2cccs2)cc1Cl returned SR-BI uptake up 12, PvdQ inh -2, dFosB act -7, rRNA inh HTS -10, Xi reactivation 1 and SR-BI HDL uptake -12.
CC(C)(C)CC(=O)NCCc1csc(-c2ccccc2)n1 was read as PvdQ inh 13, dFosB act -2, rRNA inh HTS -16*, Xi reactivation 0, AID977621 -3.8 and AID977628 inconclusive.
Screening O=c1c2ccccc2cnn1Cc1n[nH]c(=S)n1C1CC2CCC1C2 (stereo not given) returned SR-BI uptake up -8, PvdQ inh -6, dFosB act -6, rRNA inh HTS -20*, Xi reactivation 0, SR-BI HDL uptake 8 and AID977621 -3.5.
`COc1ccc(C(=O)N2C[C@H]3[C@@H](c4ccccc42)[C@@H](CO)N3Cc2ccc(Cl)cc2)cc1` gave rRNA inh HTS -51*, Xi reactivation 0 and AID977628 inconclusive.
For Cc1onc(-c2c(F)cccc2Cl)c1C(=O)c1ccccc1O the results were SR-BI uptake up 13, PvdQ inh 6, dFosB act -7, rRNA inh HTS -42*, Xi reactivation 0, SR-BI HDL uptake -13, AID977621 -10 and AID977628 inconclusive.
`COc1cccc(CNC(=O)CCn2ccc3cc(S(=O)(=O)N4CCC(C)CC4)ccc32)c1` gave SR-BI uptake up -14, PvdQ inh -16, dFosB act -14, rRNA inh HTS -4, Xi reactivation 0 and SR-BI HDL uptake 14.
Screening O=C(Nc1ccc(C(=O)N2CCOCC2)cc1)C1CCCC1 returned SR-BI uptake up 22, PvdQ inh -21, dFosB act -4, rRNA inh HTS -4.4*, Xi reactivation 0, SR-BI HDL uptake -22, AID977621 3.4 and AID977628 8.3.
For CC(c1ccccc1)N1CCc2[nH]c(=S)[nH]c(=O)c2C1 (stereo not given) the results were SR-BI uptake up 16, PvdQ inh -4, dFosB act -10, rRNA inh HTS 17, Xi reactivation 0 and SR-BI HDL uptake -16.
Screening O=C(Nc1cc(S(=O)(=O)Nc2ccc(Cl)cc2)ccc1O)c1ccc(S(=O)(=O)N2CCCCCC2)cc1 returned SR-BI uptake up -6, PvdQ inh -2, dFosB act 15, rRNA inh HTS 7, Xi reactivation 0 and SR-BI HDL uptake 6.
`CCS(=O)(=O)N1CCN(c2ccc([N+](=O)[O-])c(NCC3CCCO3)c2)CC1` (stereo not given) gave SR-BI uptake up -30, PvdQ inh 6, dFosB act -3, rRNA inh HTS -21*, Xi reactivation 0, SR-BI HDL uptake 30, AID977621 0.78 and AID977628 -5.8.
Screening C[C@@H](NC(=O)C[C@@H]1CC[C@@H]2[C@H](COC[C@H](O)CN2C(=O)Nc2cccc(F)c2)O1)c1ccccc1 returned rRNA inh HTS -21*, Xi reactivation 0 and AID977628 inconclusive.
Cc1ccc(N=Cc2cc(Cl)cc(Cl)c2O)nc1 was read as SR-BI uptake up 25, PvdQ inh -25, dFosB act -4, rRNA inh HTS -1, Xi reactivation 0 and SR-BI HDL uptake -25.
`CN(C)CCCN(C(=O)COc1ccc(Cl)cc1)c1nc2ccc(F)cc2s1` gave SR-BI uptake up 17, PvdQ inh -1, dFosB act -110, rRNA inh HTS -23*, Xi reactivation 0, SR-BI HDL uptake -17, AID977621 -6.3 and AID977628 -4.4.
Screening CCC(=O)NNC(=O)CCC(=O)Nc1ccc(C)cc1C returned SR-BI uptake up 18, PvdQ inh 5, dFosB act 7, rRNA inh HTS 14, Xi reactivation 0 and SR-BI HDL uptake -18.
`COc1ccccc1CCc1nnc(CCC(=O)NC(C)Cc2ccsc2)o1` (stereo not given) gave SR-BI uptake up 1, PvdQ inh 6, dFosB act -7, rRNA inh HTS -2, Xi reactivation 1 and SR-BI HDL uptake -1.
For O=C(Nc1ccc(N2CCCCC2)c(S(=O)(=O)Nc2ccccc2Cl)c1)c1cccnc1 the results were SR-BI uptake up 17, PvdQ inh 1, dFosB act 1, rRNA inh HTS -3, Xi reactivation 0 and SR-BI HDL uptake -17.
COc1ccc(/C=N/NC(=O)c2cccc(C(=O)N/N=C/c3ccc(OC)c(OC)c3)n2)cc1OC was read as SR-BI uptake up 7, PvdQ inh -2, dFosB act 8, rRNA inh HTS 9, Xi reactivation 0 and SR-BI HDL uptake -7.
Screening CCCCCCCNC(=O)C1(CC2CC(c3cccc(Br)c3)=NO2)CCN(C(=O)C2(C)CC2)CC1 (stereo not given) returned SR-BI uptake up 13, PvdQ inh -5, dFosB act -15, rRNA inh HTS -3, Xi reactivation 0 and SR-BI HDL uptake -13.
Screening CC(=O)Nc1ccc(Nc2nc(C)c([N+](=O)[O-])c(N(C)c3ccccc3)n2)cc1 returned SR-BI uptake up -4, PvdQ inh 6, dFosB act -7, rRNA inh HTS -44*, Xi reactivation 0, SR-BI HDL uptake 4, AID977621 inconclusive and AID977628 inconclusive.
`O=C(COc1ccccc1)Nc1cccc(S(=O)(=O)N2CCCC2)c1` gave SR-BI uptake up 8, PvdQ inh -8, dFosB act -5, rRNA inh HTS -12, Xi reactivation 0 and SR-BI HDL uptake -8.
Screening CC(=O)c1cccc(NC(=O)COC(=O)CCC(=O)c2ccc(F)cc2)c1 returned SR-BI uptake up 13, PvdQ inh -8, dFosB act -7, rRNA inh HTS -17*, Xi reactivation 0, SR-BI HDL uptake -13 and AID977621 -1.8.
`CC(C)Oc1ccc(C(=O)Nc2cccc3cccnc23)cc1` gave SR-BI uptake up 18, PvdQ inh -11, dFosB act -11, rRNA inh HTS -22*, Xi reactivation -1, SR-BI HDL uptake -18, AID977621 -14 and AID977628 -1.1.
O=C(NCCc1ccc(Cl)cc1)c1ccc2nccnc2c1 was read as SR-BI uptake up 4, PvdQ inh -15, dFosB act -3, rRNA inh HTS -2, Xi reactivation 0 and SR-BI HDL uptake -4.
